Results as given in ChEMBL document CHEMBL1152609, “Synthesis and pharmacological exploitation of clioquinol-derived copper-binding apoptosis inducers triggering reactive oxygen species generation and MAPK pathway activation” (2009).
Calls of active or inactive are those of the source. No cut-off for these calls is given here.

Columns and labels:
HeLa [1] = assay: Stimulation of reactive oxygen species in human HeLa cells at 1 uM in presence of 5 uM CuCl2 after 1 hr by dihydroethidium dye based fluorescence assay; format: functional, cell-based
How it was run: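 HeLa cells grown in DMEM with 10% FBS, 2 mM glutamine, penicillin/streptomycin at 37 °C, 5% CO2. Compound given with CuCl2, with or without tempol 1 mM; 0.5% DMSO control, untreated blank. Dihydroethidium 5 µmol/L loaded 30 min, PBS wash, epifluorescence microscopy; four separate cultures, two to six coverslips each.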

[2] = Growth inhibition of human BT-483 cells after 48 hrs by MTT assay in presence of 10% FBS supplemented DMEM medium; format: functional; conditions: BT-483, 48 h
How it was run: (§1)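 Cells seeded at 5 × 10³/well and allowed 24 h to attach, then exposed to compound (DMSO stock) or vehicle for 48 h in 10% FBS DMEM at 37 °C, 5% CO₂. MTT (2 mg/mL in PBS) added for a further 2 h; formazan dissolved in DMSO and read at 570 nm. Inhibition = (1 − At/Ac) × 100. GI₅₀ interpolated from dose-response curves; mean ± SEM of 4–6 experiments; top concentration 40 μM.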

[3] = Growth inhibition of human SKHep cells after 48 hrs by MTT assay in presence of 10% FBS supplemented DMEM medium; format: functional; how it was run: as §1
HeLa [4] = assay: Induction of apoptosis in human HeLa cells assessed as accumulation at subG1 phase at 1 uM in presence of 10 uM CuCl2 and 10 uM caspase inhibitor z-VAD after 24 hrs using propidium iodide staining by flow cytometry; format: functional
How it was run: (§2)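 HeLa cells exposed 24 h to test agent; controls were 0.5% DMSO and untreated cells. Optional additions were CuCl₂ 10 μM, tempol 1 mM or z-VAD. Cells were fixed in 80% ethanol and held at −20 °C. They were then stained 30 min at room temperature in the dark with PI 0.08 mg/mL, 0.1% Triton X-100 and RNase A 0.2 mg/mL in PBS. Subdiploid (sub-G1) fraction was quantified by flow cytometry as % of all events.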

HeLa [5] = assay: Activation of ERK phosphorylation in human HeLa cells at 1 uM in presence of 10 uM CuCl2 after 48 hrs by Western blot
HeLa [6] = assay: Activation of ERK phosphorylation in human HeLa cells at 1 uM in presence of 10 uM CuCl2 after 24 hrs by Western blot; format: cell-based
How it was run: (§3)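 HeLa cells grown in DMEM with 10% FBS, 2 mM glutamine and penicillin/streptomycin at 37 °C, 5% CO₂. Treated cells were lysed and the extracts run on Western blot. Membranes were blocked overnight at 4 °C in TBST/5% non-fat milk. Probed with phospho- and total ERK1/2, p38 and JNK antibodies, then anti-mouse or anti-rabbit IgG (1:10,000, 1 h, RT), with ECL detection.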

HeLa [7] = assay: Induction of apoptosis in human HeLa cells assessed as accumulation at subG1 phase at 1 uM in presence of 10 uM CuCl2 after 24 hrs using propidium iodide staining by flow cytometry; format: functional; how it was run: as §2
[8] = biological target: T1, MAP kinase p38 (Homo sapiens) (UniProt O15264+Q15759+Q16539+P53778); assay: Activation of p38 phosphorylation in human HeLa cells at 1 uM in presence of 10 uM CuCl2 after 24 hrs by Western blot
[9] = biological target: T1, MAP kinase p38 (Homo sapiens); assay: Activation of p38 phosphorylation in human HeLa cells at 1 uM in presence of 10 uM CuCl2 after 24 hrs by Western blot; format: cell-based; how it was run: as §3
HeLa [10] = assay: Induction of apoptosis in human HeLa cells assessed as accumulation at subG1 phase at 1 uM after 24 hrs using propidium iodide staining by flow cytometry; format: functional; how it was run: as §2
[11] = Growth inhibition of human CE81T cells after 48 hrs by MTT assay in presence of 10% FBS supplemented DMEM medium; format: functional; how it was run: as §1
[12] = Activation of JNK phosphorylation in human HeLa cells at 1 uM in presence of 10 uM CuCl2 after 48 hrs by Western blot; format: cell-based; how it was run: as §3
HeLa [13] = assay: Growth inhibition of human HeLa cells after 48 hrs by MTT assay in presence of 1 uM CuCl2; format: functional; how it was run: as §1
HeLa [14] = assay: Induction of apoptosis in human HeLa cells assessed as accumulation at subG1 phase at 1 uM in presence of 10 uM CuCl2 and 1 mM tempol after 24 hrs using propidium iodide staining by flow cytometry; format: functional; how it was run: as §2
[15] = biological target: T1, MAP kinase p38 (Homo sapiens); assay: Activation of p38 phosphorylation in human HeLa cells at 1 uM in presence of 10 uM CuCl2 after 48 hrs by Western blot
[16] = Activation of JNK phosphorylation in human HeLa cells at 1 uM in presence of 10 uM CuCl2 after 48 hrs by Western blot
HeLa [17] = assay: Growth inhibition of human HeLa cells after 48 hrs by MTT assay in presence of 50 uM ZnCl2; format: functional; how it was run: as §1
HeLa [18] = assay: Activation of ERK phosphorylation in human HeLa cells at 1 uM in presence of 10 uM CuCl2 after 24 hrs by Western blot
HeLa [19] = assay: Activation of ERK phosphorylation in human HeLa cells at 1 uM in presence of 10 uM CuCl2 after 48 hrs by Western blot; format: cell-based; how it was run: as §3
HeLa [20] = assay: Growth inhibition of human HeLa cells after 48 hrs by MTT assay in presence of 50 uM CuCl2; format: functional; how it was run: as §1
[21] = Activation of JNK phosphorylation in human HeLa cells at 1 uM in presence of 10 uM CuCl2 after 24 hrs by Western blot; format: cell-based; how it was run: as §3
HeLa [22] = assay: Growth inhibition of human HeLa cells after 48 hrs by MTT assay in presence of 100 uM ZnCl2; format: functional; how it was run: as §1
HeLa [23] = assay: Growth inhibition of human HeLa cells after 48 hrs by MTT assay in presence of 10% FBS supplemented DMEM medium; format: functional; how it was run: as §1
[24] = Activation of JNK phosphorylation in human HeLa cells at 1 uM in presence of 10 uM CuCl2 after 24 hrs by Western blot
HeLa [25] = assay: Induction of apoptosis in human HeLa cells assessed as accumulation at subG1 phase at 2 uM after 24 hrs using propidium iodide staining by flow cytometry; format: functional; how it was run: as §2
HeLa [26] = assay: Growth inhibition of human HeLa cells after 48 hrs by MTT assay in presence of 10 uM CuCl2; format: functional; how it was run: as §1
[27] = biological target: T1, MAP kinase p38 (Homo sapiens); assay: Activation of p38 phosphorylation in human HeLa cells at 1 uM in presence of 10 uM CuCl2 after 48 hrs by Western blot; format: cell-based; how it was run: as §3

In the case of `Cc1ccc(S(=O)(=O)N2CCN(Cc3cc([N+](=O)[O-])c4cccnc4c3O)CC2)cc1`, the Activity (HeLa [1]) is reported as “Active”, the GI50 [2] is reported as 1900 nM and the GI50 [3] is reported as 14600 nM. The Activity (HeLa [4]) was 1.58%, the Activity (HeLa [5]) was “Active” and the Activity (HeLa [6]) was “Active”. The Activity (HeLa [7]) was 17.5%, the Activity [8] was “Active” and the Activity [9] was “Active”. For the same molecule, the Activity (HeLa [10]) was 6.77%, the GI50 [11] was 5900 nM and the Activity [12] was “Active”. For the same molecule, the GI50 (HeLa [13]) was 650 nM, the Activity (HeLa [14]) was 1.34% and the Activity [15] was “Active”. The Activity [16] was “Active”, the GI50 (HeLa [17]) was 480 nM and the Activity (HeLa [18]) was “Active”. The Activity (HeLa [19]) was “Active”, the GI50 (HeLa [20]) was 60 nM and the Activity [21] was “Active”. For the same molecule, the GI50 (HeLa [22]) was 260 nM, the GI50 (HeLa [23]) was 710 nM and the Activity [24] was “Active”. The Activity (HeLa [25]) was 18.57%, the GI50 (HeLa [26]) was 250 nM and the Activity [27] was “Active”.
